Consider 1 compound from ChEMBL document CHEMBL1138476 (J Med Chem, 2009).

In series [1] the test system is Canis familiaris. As to the kind of experiment: Effect on respiratory function in spontaneously breathing mongrel dog assessed as change in intrapleural pressure at 5 mg/kg after intravenous infusion for 6 mins (RVb= -21.2+/-26.5 %). The class given is functional, Canis lupus familiaris.
Series [2] has as its system Rattus norvegicus. Briefly: Effect on acute renal function in rat assessed as change in urine creatinine level per 100 gm body weight at 30 mg/kg, po (RVb= 16.2+/-3.3 mg/dl). The class given is functional.
The test system of series [3] is Canis familiaris. As to the kind of experiment: Effect on respiratory function in spontaneously breathing mongrel dog assessed as change in peak expiratory flow at 5 mg/kg after intravenous infusion for 30 mins (RVb= -3.3+/-6.4 %). The class given is functional, Canis lupus familiaris.
In series [4] the test system is Canis familiaris. As to the kind of experiment: Effect on respiratory function in spontaneously breathing mongrel dog assessed as change in respiration rate at 5 mg/kg after intravenous infusion for 15 mins (RVb= -6.4+/-4.0 %). The class given is functional, Canis lupus familiaris.
Series [5] deals with Canis familiaris. As to the kind of experiment: Effect on respiratory function in spontaneously breathing mongrel dog assessed as change in respiration rate at 5 mg/kg after intravenous infusion for 60 mins (RVb= -19.5+/-16.3 %). The class given is functional, Canis lupus familiaris.
The subject of series [6] is Canis familiaris. As to the kind of experiment: Effect on respiratory function in spontaneously breathing mongrel dog assessed as change in tidal volume at 5 mg/kg after intravenous infusion for 30 mins (RVb= 6.1+/-5.6 %). The class given is functional, Canis lupus familiaris.
Series [7] concerns Canis familiaris. As to the kind of experiment: Effect on respiratory function in spontaneously breathing mongrel dog assessed as change in minute volume at 5 mg/kg after intravenous infusion for 15 mins (RVb= -4.7+/-3.4 %). The class given is functional, Canis lupus familiaris.
Series [8] concerns Canis familiaris. Briefly: Effect on respiratory function in spontaneously breathing mongrel dog assessed as change in mean arterial pressure at 5 mg/kg after intravenous infusion for 6 mins (RVb= 1.5+/-0.9 %). The class given is functional, Canis lupus familiaris, Artery.
The nature of series [9]: Plasma concentration in spontaneously breathing dog at 5 mg/kg, iv after 15 mins. Set-up: dose 5 mg/kg, route intravenous. The class given is ADME, organism-based, Canis lupus familiaris. A digest of the protocol:
(§1)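 Spontaneously breathing, barbiturate-anesthetized mongrel dogs (n = 4) infused iv at 5.0 mg/kg over 6 min. Total pooled plasma concentrations taken at 6, 15, 30 and 60 min.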

Series [10] in a line: Plasma concentration in spontaneously breathing dog at 5 mg/kg, iv after 60 mins. The class given is ADME, organism-based, Canis lupus familiaris. On the set-up: dose 5 mg/kg, route intravenous. Put shortly:
as §1

Series [11] addresses T1, Corticotropin-releasing factor receptor 1 (Rattus norvegicus, UniProt P35353).
T1 sequence (P35353 whole entry): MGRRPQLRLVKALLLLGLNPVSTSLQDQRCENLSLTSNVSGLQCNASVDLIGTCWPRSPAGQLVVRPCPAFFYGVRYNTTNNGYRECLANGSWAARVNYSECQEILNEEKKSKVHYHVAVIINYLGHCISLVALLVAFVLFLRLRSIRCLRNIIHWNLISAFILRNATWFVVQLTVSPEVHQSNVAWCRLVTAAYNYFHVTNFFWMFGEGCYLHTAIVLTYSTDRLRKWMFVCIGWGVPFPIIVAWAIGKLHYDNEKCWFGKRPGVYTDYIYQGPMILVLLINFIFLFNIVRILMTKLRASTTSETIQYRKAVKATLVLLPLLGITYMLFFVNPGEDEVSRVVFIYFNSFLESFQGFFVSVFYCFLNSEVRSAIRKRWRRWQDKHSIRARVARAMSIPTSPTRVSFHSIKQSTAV
Briefly: Displacement of [125I]Tyro-rat/human CRF from CRF1 receptor in rat cortical membrane by gamma counting. The class given is cell membranes. Put shortly: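 Binding to CRF receptors in rat cortical homogenate.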
On the technique in general: Loss of bound radioactivity is the signal in a displacement assay; it reports binding, not function.

Series [12] concerns the target T2, Substance-K receptor (Homo sapiens, UniProt P21452).
T2 sequence (P21452 whole entry): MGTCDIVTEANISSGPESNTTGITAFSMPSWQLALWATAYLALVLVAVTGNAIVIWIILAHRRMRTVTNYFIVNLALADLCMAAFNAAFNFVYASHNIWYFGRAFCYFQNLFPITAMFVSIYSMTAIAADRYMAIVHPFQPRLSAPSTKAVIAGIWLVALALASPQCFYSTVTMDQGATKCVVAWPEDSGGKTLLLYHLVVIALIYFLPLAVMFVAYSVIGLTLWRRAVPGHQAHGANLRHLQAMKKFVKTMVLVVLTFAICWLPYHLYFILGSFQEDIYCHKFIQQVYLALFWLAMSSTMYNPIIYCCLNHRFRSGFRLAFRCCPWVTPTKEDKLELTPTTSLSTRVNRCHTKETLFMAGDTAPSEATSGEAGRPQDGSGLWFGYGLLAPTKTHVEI
Briefly: Binding affinity to human neurokinin 2 receptor. Put shortly: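 Human neurokinin 2 receptor binding, contracted out as part of a broad screen.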

Series [13] in a line: Solubility in acetone. The class given is physicochemical.
The subject of series [14] is Rattus norvegicus. Briefly: Toxicity in rat assessed as total distance traveled at 100 mg/kg, po after 1 hr by spontaneous locomotor test. On the set-up: dose 100 mg/kg, route oral. The conditions noted are these: in vivo. The class given is organism-based. A digest of the protocol:
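Rat spontaneous locomotor activity test with oral dosing in 0.25% Methocel 1 h before testing, at doses up to 100 mg/kg. Values are mean ± SEM, with N rats per group, compared with the vehicle (zero-dose) group.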

Series [15] concerns Rattus norvegicus. As to the kind of experiment: Toxicity in rat assessed as time spent on rotarod at 1 mg/kg, po after 1 hr by rotarod test. The class given is organism-based. On the set-up: dose 1 mg/kg, route oral. The conditions noted are these: in vivo. Put shortly: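 Rats (N = 8 per dose) dosed po in 0.25% Methocel 1 h before rotorod testing. Time on rotorod in s, given as mean ± SEM against a vehicle (zero dose) group.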
(Falling from the rotarod earlier than controls is read as motor impairment.)

Series [16] is described as follows: Elimination half life in rat at 1 mg/kg, iv and 5 mg/kg, po. The conditions noted are these: in vivo, read-out: beta t1/2 (converted). The class given is ADME, organism-based. Put shortly: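 Rats (n = 3) were dosed at 1 mg/kg iv in 10% DMAC, 70% propylene glycol and deionized water, and at 5 mg/kg po in 0.5% methylcellulose.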
Series [17] in a line: Cmax in rat at 5 mg/kg, po. The class given is ADME, organism-based. On the set-up: dose 5 mg/kg, route oral. The conditions noted are these: in vivo. A digest of the protocol: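 Rats (n = 3) received 1 mg/kg iv in 10% DMAC, 70% propylene glycol and deionized water, or 5 mg/kg orally in 0.5% methylcellulose.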
A short description of series [18]: Tmax in rat at 5 mg/kg, po. The class given is ADME, organism-based. Set-up: dose 5 mg/kg, route oral. The conditions noted are these: in vivo. A digest of the protocol: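 Rats (n = 3) dosed iv at 1 mg/kg in 10% DMAC, 70% propylene glycol and deionized water, and orally at 5 mg/kg in 0.5% methylcellulose.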
Series [19] in a line: AUC (0 to infinity) in chimpanzee at 0.5 mg/kg, iv. Set-up: time infinity, dose 0.5 mg/kg, route intravenous. The conditions noted are these: plasma. The class given is ADME, organism-based, Pan troglodytes. A digest of the protocol: (§2)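 Chimpanzee PK. Oral: 1 mg/kg in two alert animals, given as a 1 mg/mL suspension in 50–50 (v/v) 0.5% methylcellulose/Tang orange juice with 1% Tween-80. IV: 0.5 mg/kg in one animal in 10% DMAC, 70% propylene glycol and deionized water, infused over 10 min (0.2 mL/kg). EDTA blood was taken predose and at 2–96 h; iv sampling added 6, 15 and 30 min.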

Series [20] is described as follows: Clearance in chimpanzee at 0.5 mg/kg, iv. Set-up: dose 0.5 mg/kg, route intravenous. As to conditions: in vivo. The class given is ADME, organism-based, Pan troglodytes. Put shortly: as §2
Series [21] is described as follows: Oral bioavailability in chimpanzee at 1 mg/kg. The class given is ADME, organism-based, Pan troglodytes. The conditions noted are these: in vivo. Put shortly: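 Two alert chimpanzees were given 1 mg/kg po as a 1 mg/mL suspension in 50:50 (v/v) 0.5% methylcellulose and Tang orange juice containing 1% Tween-80. EDTA blood was taken predose and at 2–96 h. Bioavailability was calculated against a 0.5 mg/kg iv dose given to one animal.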

Series [22] concerns Canis familiaris. Briefly: Cardiovascular activity in mechanically ventilated mongrel dog at assessed as increase in contractility at 3 mg/kg to 5 mg/kg, iv by dose escalation study.

A word on the IC50: it is the midpoint of a concentration-inhibition curve. Broadly, the solubility is the dissolved amount per volume that the medium holds. Low values mean a poorly soluble substance, high ones a readily soluble substance. As a reminder, the Cmax is the maximum level reached in the sampled fluid or tissue. A word on the Tmax: it is the time from dosing to the highest level. The term AUC(0-inf) denotes total exposure, with the tail of the curve extrapolated. Higher therefore signals high exposure. Usually clearance stands for a measure of how efficiently the substance is removed, as volume per time. A low value points to inefficient removal. Broadly, the bioavailability is dose-corrected exposure relative to a reference, in per cent. The low end stands for poor availability, the high end for good availability.

Values after ≈ are worked out from the molar mass of the structure shown.

On to `CC[C@@H](C)Nc1nc(C)nc2c(-c3ccc(OC)nc3C)c(C)nn12` [PEXACERFONT], for which the Activity was 3.3% in series [1]; 8 mg/dL in series [2]; -10.7% in series [3]; -3.1% in series [4]; -14.6% in series [5]; -15.2% in [6]. Further, the Activity in [7] was determined as 0.6%; in series [8], 3.8%; in series [14], 4041 cm; in series [22], 200 mmHg/s. The compound further came in with a concentration at 0.25 h in series [9] of 835 nM. The compound also had a concentration at 1 h in series [10] of 229 nM. Besides, the half-inhibitory concentration (IC50) in series [11] is 0.0061 µM; in [12], 4.9 µM. In addition, the solubility in series [13] was 460 mg/mL (≈ 1350 mM). The Time in [15] was found to be 133 s. Besides, the half-life in series [16] is 13.5 h. Besides, the concentration in series [17] peaked (Cmax) at 1260 nM. The time of peak concentration (Tmax) in [18] was found to be 0.75 h. This compound also registered a total exposure AUC(0-inf) in [19] of 11.9 µM·h. Besides, in [20], the clearance was 2 mL/min/kg. In series [21], this compound gave a bioavailability of 49%.
